Source: PubChem
VLA-4 inh – inhibition in a human VLA-4 binding assay | P13612 | VLA-4 expressing cells, ligand binding flow cytometry | inhibition, % (about 7 µM as worked out from the volumes in the protocol) | hit rate 0.2% among 330,000; in the data active means inhibition above about 50%
Platelet DG rel – platelet dense granule release activity. human platelet-rich plasma, SFLLRN dense granule ATP release, luminescence. inhibition, %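 (compounds screened at 7.5 µM in platelet-rich plasma)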. hit rate 0.22% among 300,000. AID 1663;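 active means mean replicate score, as percent of positive control, at or above 50; inconclusive means mean below 50 but at least one replicate at or above 50; inactive means mean and every replicate below 50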
Rce1 inh – blocks yeast Ras-converting enzyme; Q03530; yeast membranes, quenched prenylated peptide cleavage fluorescence; calls only; hit rate 0.27% among 290,000;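 active means fall in fluorescence gain of 50% or more versus controls, with final raw signal at or below 3038400; inconclusive means same 50% fall but final raw signal above 3038400; inactive means fall in fluorescence gain under 50%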;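 further: plate controls were neutral control wells for no effect and wells lacking membranes for full effect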
Target sequence (Q03530 whole entry, looked up): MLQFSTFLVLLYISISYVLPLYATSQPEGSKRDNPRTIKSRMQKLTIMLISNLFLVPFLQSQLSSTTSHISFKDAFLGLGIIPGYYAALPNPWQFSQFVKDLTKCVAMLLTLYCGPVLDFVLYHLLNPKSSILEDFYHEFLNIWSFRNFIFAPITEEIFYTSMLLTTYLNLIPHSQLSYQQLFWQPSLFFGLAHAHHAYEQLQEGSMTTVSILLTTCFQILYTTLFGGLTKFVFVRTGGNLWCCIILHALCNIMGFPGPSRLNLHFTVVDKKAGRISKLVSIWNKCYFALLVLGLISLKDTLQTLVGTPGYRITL
TAAR1 antagonist – antagonists of human TAAR1 | hit rate 1.5% among 360,000 | inhibition, % at 3 µM | Q96RJ0 | AID 624466 | CHO RD-HGA16 TAAR1, Fluo-8 calcium fluorescence, antagonist;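 active means inhibition above a per-plate cutoff, the mean inhibition of test compounds on that plate plus 3 SD, cut at about 49% in these data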;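 further: 0% = DMSO plus EC80 beta-PEA response and 100% = DMSO alone without agonist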
Target sequence (Q96RJ0 whole entry, looked up): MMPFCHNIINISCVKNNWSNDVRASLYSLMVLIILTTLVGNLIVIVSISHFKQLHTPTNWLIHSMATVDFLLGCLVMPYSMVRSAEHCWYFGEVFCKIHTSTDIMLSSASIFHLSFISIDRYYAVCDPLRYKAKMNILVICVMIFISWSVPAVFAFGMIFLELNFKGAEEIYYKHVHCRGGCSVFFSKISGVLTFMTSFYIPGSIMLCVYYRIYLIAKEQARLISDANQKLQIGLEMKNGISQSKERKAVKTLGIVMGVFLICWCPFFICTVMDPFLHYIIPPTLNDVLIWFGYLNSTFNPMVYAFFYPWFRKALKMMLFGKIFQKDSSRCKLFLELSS
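Material: CHO RD-HGA16 cells bearing hTAAR1; compound dosing: one-point dosing, 3 µM nominal final; schedule: dye loading 75 min at 37 °C, then 30 min room temperature; measured by: calcium fluorescence with Fluo-8; control set: vehicle and agonist controls; replication: n of 1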
TAAR1 ag – agonists of human TAAR1; Q96RJ0; CHO RD-HGA16 TAAR1, Fluo-8 calcium fluorescence; vehicle wells 0%, saturating PEA agonist 100%; activation, % at 3 µM; hit rate 0.99% among 360,000; AID 624467;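 active means activation above the mean activation of all test compounds in the run plus 3 SD, cut at about 38% in these data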
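System: CHO-derived RD-HGA16 cells with stable Gα16 and human TAAR1 / Times: 17-24 h plating, Fluo-8 75 min 37 °C, 30 min RT / Technique: calcium-sensitive Fluo-8 signal, excitation 470-495, emission 515-575 nm / Measure: % activation relative to PEA EC100 response / Benchmarks: DMSO and PEA EC100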
An asterisk follows results filed as active. Only some compounds are listed: those with a hit (about 2.6% of all), similar ones and a draw of the others.

How did COc1ccccc1Nc1nn2c(=O)c3ccc(C(=O)N4CCCC(C)C4)cc3nc2s1 (centres undefined) do in these assays?
VLA-4 inh: -3; Platelet DG rel: -2; TAAR1 antagonist: 50*; TAAR1 ag: 6

How did O=C(NNC(=O)c1cc(-c2cccnc2)nc2ccccc12)Nc1ccc(Cl)cc1 do in these assays?
VLA-4 inh: 7; Platelet DG rel: 0; Rce1 inh: inactive; TAAR1 antagonist: 82*; TAAR1 ag: 13

How did O=C(NCCNC(=O)c1cc(Cl)ccc1Cl)c1cnccn1 do in these assays?
VLA-4 inh: -6; Platelet DG rel: 7; Rce1 inh: inactive; TAAR1 antagonist: 1; TAAR1 ag: 1

How did Cc1cccnc1C(NC(=O)C1CCN(Cc2ccc(Cl)cc2)CC1)c1ccc(F)cc1 (centres undefined) do in these assays?
TAAR1 antagonist: -2; TAAR1 ag: 2

What do the screens show for `CCCC(NCC(O)COc1ccc(-c2ccccc2)cc1)c1ccccc1` (centres undefined)?
VLA-4 inh: -2; Platelet DG rel: 1; Rce1 inh: inactive; TAAR1 antagonist: -6; TAAR1 ag: 40*

How did CC(Oc1cccc(Cl)c1)C(=O)Nc1ccc(S(=O)(=O)NC2=NCCCCC2)cc1 (centres undefined) do in these assays?
VLA-4 inh: 4; Platelet DG rel: 10; Rce1 inh: inactive; TAAR1 antagonist: 13; TAAR1 ag: 40*

How did COc1ccc(/C=N/Nc2ccc(C(=O)O)cc2)cc1Br do in these assays?
VLA-4 inh: 1; Platelet DG rel: 68*; Rce1 inh: inactive; TAAR1 antagonist: -5; TAAR1 ag: 11

Results for Cc1cccc(C)c1OCC(O)CN (centres undefined) ?
VLA-4 inh: 3; Platelet DG rel: 1; Rce1 inh: inactive; TAAR1 antagonist: -16; TAAR1 ag: 41*

Results for COc1cccc(CNC(=O)c2cc(S(=O)(=O)N3CCOCC3)cn2C)c1 ?
VLA-4 inh: 7; Platelet DG rel: 51*; Rce1 inh: inactive; TAAR1 antagonist: -5; TAAR1 ag: 1

Results for CC1(CNC(=O)C(=O)NCC2(C)CO2)CO1 (centres undefined) ?
TAAR1 antagonist: -2; TAAR1 ag: 4

How did CC(C)C(C(=O)Nc1ccncc1)c1ccc(Cl)cc1 (centres undefined) do in these assays?
VLA-4 inh: 8; Platelet DG rel: 2; Rce1 inh: inactive; TAAR1 antagonist: 37; TAAR1 ag: 54*

How did COc1ccc(CCN2C(=O)C(Oc3ccccc3C)C2c2ccc3c(c2)OCO3)cc1OC (centres undefined) do in these assays?
VLA-4 inh: 3; Platelet DG rel: -20; Rce1 inh: inactive; TAAR1 antagonist: 55*; TAAR1 ag: 7

What do the screens show for `Cc1c(C(=O)Nc2ccccc2)cn2c(nc3ccccc32)c1C#N`?
VLA-4 inh: 2; Platelet DG rel: 2; Rce1 inh: inactive; TAAR1 antagonist: -15; TAAR1 ag: 10

How did O=CNc1cc(-c2cccc(O)c2)cn2c(-c3ccc(F)cc3)cnc12 do in these assays?
TAAR1 antagonist: 18; TAAR1 ag: 7

How did CC(C)C(=O)Nc1c2c(nc3ccccc13)N(C)CC2 do in these assays?
VLA-4 inh: 5; Platelet DG rel: 1; Rce1 inh: active; TAAR1 antagonist: -4; TAAR1 ag: 4

How did COC(=O)CCC(=O)Nc1c(C)n(C)n(-c2ccccc2)c1=O do in these assays?
VLA-4 inh: -8; Platelet DG rel: 0; Rce1 inh: inactive; TAAR1 antagonist: 4; TAAR1 ag: 6

Results for Cc1ccc(NC(=O)c2ncn(CCCN3CCN(Cc4cccc5ccccc45)CC3)n2)cc1C ?
TAAR1 antagonist: 24; TAAR1 ag: 21

How did Cc1ccc(-c2nnc(-c3cccc(NC(=O)c4cccs4)c3)o2)cc1 do in these assays?
VLA-4 inh: 6; Platelet DG rel: 11; Rce1 inh: inactive; TAAR1 antagonist: 52*; TAAR1 ag: 4

How did Cc1cccc(NC(=O)CSc2n[nH]c(-c3ccncc3)n2)c1C do in these assays?
VLA-4 inh: -7; Platelet DG rel: -3; Rce1 inh: inactive; TAAR1 antagonist: -12; TAAR1 ag: 0

How did O=C(Nc1nc2ccccc2[nH]1)c1cccc(Cl)c1 do in these assays?
VLA-4 inh: 2; Platelet DG rel: -6; Rce1 inh: inactive; TAAR1 antagonist: 4; TAAR1 ag: 0

Results for O=C(Nc1ncccn1)c1ccc([N+](=O)[O-])cc1Cl ?
VLA-4 inh: 0; Platelet DG rel: 0; Rce1 inh: inactive; TAAR1 antagonist: -7; TAAR1 ag: 3

How did Cn1nc(CC(=O)NCc2ccc(C(F)(F)F)cc2)c2ccccc2c1=O do in these assays?
VLA-4 inh: 22; Platelet DG rel: 10; Rce1 inh: inactive; TAAR1 antagonist: 52*; TAAR1 ag: 17

Results for N#Cc1ccccc1OCC(=O)Nc1cccc(S(=O)(=O)N2CCCCCC2)c1 ?
VLA-4 inh: 7; TAAR1 antagonist: 53*; TAAR1 ag: 11

Results for CCc1ccc([C@@H]2CC=C(C(=O)O)[C@H](c3ccc(Cl)cc3)N2S(=O)(=O)c2ccc(C)cc2)cc1 ?
VLA-4 inh: 6; TAAR1 antagonist: 52*; TAAR1 ag: 9

How did CN1CCN(C(=O)c2cc3c(c(-c4cccc(-c5cc6ccccc6o5)c4)n2)[C@H](CCO)N(S(=O)C(C)(C)C)C3)CC1 (some centres undefined) do in these assays?
TAAR1 antagonist: 50*; TAAR1 ag: 21

How did COc1ccccc1C(c1nnnn1Cc1ccccc1)N1CCN(C2CCCC2)CC1 (centres undefined) do in these assays?
VLA-4 inh: 6; Platelet DG rel: 4; Rce1 inh: inactive; TAAR1 antagonist: -3; TAAR1 ag: 6

How did COc1ccccc1C(=O)Nc1nc2ccccc2s1 do in these assays?
VLA-4 inh: 0; Platelet DG rel: 73*; Rce1 inh: inactive; TAAR1 antagonist: -23; TAAR1 ag: 2

What do the screens show for `COc1cccc(C(c2nnnn2Cc2ccccc2)N2CCN(C3CCCC3)CC2)c1OC` (centres undefined)?
VLA-4 inh: -9; Platelet DG rel: 1; Rce1 inh: inactive; TAAR1 antagonist: 53*; TAAR1 ag: 24

What do the screens show for `COc1ccc(CCN(C)C(=O)Cn2c(=O)oc3ccccc32)cc1OC`?
VLA-4 inh: 10; Platelet DG rel: -7; Rce1 inh: inactive; TAAR1 antagonist: -13; TAAR1 ag: 1

How did CCCCNC(=S)N1CCN(CC)CC1 do in these assays?
VLA-4 inh: 1; Platelet DG rel: 0; Rce1 inh: inactive; TAAR1 antagonist: -35; TAAR1 ag: 39*

Results for CS(=O)(=O)Cc1ccc(C(=O)N(CCc2ccccc2)Cc2ccccc2)cc1 ?
VLA-4 inh: 0; Platelet DG rel: -5; Rce1 inh: active; TAAR1 antagonist: 7; TAAR1 ag: 4

What do the screens show for `Cc1nc(N2CCC(C)CC2)c2oc3ccccc3c2n1`?
VLA-4 inh: 8; Platelet DG rel: 60*; Rce1 inh: inactive; TAAR1 antagonist: -21; TAAR1 ag: 12

What do the screens show for `O=[N+]([O-])c1ccc(N2CCN(C(=S)NC3CCCCC3)CC2)cc1`?
VLA-4 inh: 4; Platelet DG rel: -4; Rce1 inh: inactive; TAAR1 antagonist: 52*; TAAR1 ag: 10
